Active and inactive are the calls of the source. No cut-off for these calls is given here.
Legend:
N2a = test: Neuroprotective activity in mouse N2A cells assessed as increase in neurite outgrowth at 0.3 uM after 48 hrs by fluorescent microscopic method; type: functional, cell-based
Summary of the method: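 N2a cells seeded at 1×10^4/well in MEM with 0.5% FBS plus compound (0.3 µM) for 48 h. Neurite outgrowth stain, then fluorescence imaging at 10× (20 images per well). Average neurite length quantified; mean ± SEM, n=3.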

MC65 = test: Neuroprotective activity against tetracycline removal-induced cytotoxicity in human MC65 cells assessed as increase in cell viability at 0.3 uM after 72 hrs by MTT assay; type: functional, cell-based
Summary of the method: (§1)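 MC65 cells kept in DMEM/10% FBS with 1 µg/mL tetracycline and G418. Cells washed twice with PBS, seeded in Opti-MEM at 4×10^4/well without tetracycline, given compound (0.3 µM, alone or in combination), 72 h at 37 °C. MTT added for 4 h, formazan dissolved in DMSO, A570 read. Viability as % of +TC controls; six replicates, ≥3 independent runs.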

Brain [1] = test: Effect on oxidative phosphorylation efficiency in C57BL/6 mouse brain mitochondria assessed as respiratory control ratio at 3.3 uM using succinate as substrate (reference value: 2.3 +/- 0.2); type: ADME
[2] = Neuroprotective activity against tetracycline removal-induced cytotoxicity in human MC65 cells assessed as increase in cell viability after 72 hrs by MTT assay; type: functional, cell-based; details: MC65, 72 h; summary of the method: as §1
Cortical neurone = test: Neuroprotective activity in E17 rat primary cortical neurons assessed as increase in neurite outgrowth after 4 days by DAPI-staining based assay; type: functional, cell-based
Summary of the method: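 Rat E17 cortical neurons on poly-D-lysine coverslips (2×10^4/well) in neurobasal/B27/Glutamax, treated with DMSO or compound from DIV1. Fixed at DIV5 in 4% PFA; neurites immunostained for beta III tubulin, nuclei with DAPI.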

Brain [3] = test: Effect on oxidative phosphorylation efficiency in C57BL/6 mouse brain mitochondria assessed as respiratory control ratio using glutamate at 3.3 uM (reference value: 3.8 +/- 0.5); type: ADME
Brain [4] = test: Effect on oxidative phosphorylation efficiency in C57BL/6 mouse brain mitochondria assessed as ADP/O ratio at 3.3 uM using glutamate (reference value: 2.3 +/- 0.3); type: ADME
Lipid bilayer [5] = test: Binding affinity to DPPC membrane assessed as appearance of disordered membrane structure at […] at 25 degC by SAXD analysis
Summary of the method: (§2)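 DPPC (2 mg) with compound at 10:1 lipid:compound molar ratio, hydrated in 100 mM NaCl, 25 mM Hepes pH 7.4, vortexed at 55 °C to form multilamellar vesicles. Small- and wide-angle X-ray diffraction at 25 and 50 °C; 10 min equilibration, 10 min exposure; d-spacings and chain packing read from reflections.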

Brain [6] = test: Effect on oxidative phosphorylation efficiency in C57BL/6 mouse brain mitochondria assessed as ADP/O ratio at 3.3 uM using succinate as substrate (reference value: 1.3 +/- 0.2); type: ADME
Lipid bilayer [7] = test: Binding affinity to DPPC membrane assessed as shift in onset of transition temperature at 40:1 […] molar ratio by differential scanning calorimetry
Summary of the method: (§3)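 Multilamellar DPPC vesicles (2 mg lipid) with compound at various lipid:compound molar ratios (40:1 up to 5:1) in 100 mM NaCl, 25 mM Hepes pH 7.4, made by vortexing at 55 °C. Samples degassed 10 min, buffer as reference. DSC scans 10–60 °C at 60 °C/h. Traces normalized to DPPC content. Onset (Tc), completion temperature and enthalpy taken from thermograms.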

Lipid bilayer [8] = test: Binding affinity to DPPC membrane assessed as change in enthalpy by differential scanning calorimetry (reference value: 8.7 kcal/mol); summary of the method: as §3
Lipid bilayer [9] = test: Binding affinity to DPPC membrane assessed as appearance of disordered membrane structure at […] at 25 degC by WAXD analysis; details: in the assay text read “SAXD analysis” for “WAXD analysis”; summary of the method: as §2
Lipid bilayer [10] = test: Binding affinity to DPPC membrane assessed as phase separation in membrane structure at […] at 50 degC by SAXD analysis; summary of the method: as §2
[11] = Effect on electron transport chain mitochondrial complex-1 activity in C57BL/6 mouse brain mitochondria assessed as change in rate of NADH consumption at 3.3 uM in presence of antimycin A/decylubiquinone by spectrophotometry; type: ADME
Summary of the method: (§4)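 Frozen-thawed C57BL/6 mouse brain mitochondria solubilized in 5% cholate (pH 7.2), diluted in KME buffer (100 mM KCl, 50 mM MOPS, 1 mM EGTA), treated with compound at 3.3 µM. Complex I: NADH consumption at 340 nm with 100 µM antimycin A, 1 mM decylubiquinone, 150 µM NADH, 40 µg/mL protein, ± 7.5 µM rotenone. Complex IV taken after background subtraction. Mean ± SEM, n=4.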

[12] = Effect on electron transport chain mitochondrial complex-2 activity in C57BL/6 mouse brain mitochondria assessed as change in rate of oxidation of DCPIP at 3.3 uM using succinate as substrate in presence of decylubiquinone by spectrophotometry; type: ADME; summary of the method: as §4
[13] = Effect on electron transport chain mitochondrial complex-3 activity in C57BL/6 mouse brain mitochondria assessed as change in initial rate of reduction of cytochrome C at 3.3 uM in presence of decylubiquinone by spectrophotometry; type: ADME; summary of the method: as §4
[14] = Effect on electron transport chain mitochondrial complex-4 activity in C57BL/6 mouse brain mitochondria assessed as change in first-order rate of consumption of reduced cytochrome C at 3.3 uM measured over 7.5 mins by spectrophotometry; type: ADME; details: 0.125 h; summary of the method: as §4
Brain [15] = test: Effect on oxidative phosphorylation efficiency in C57BL/6 mouse brain mitochondria assessed as change in state 3 respiratory rate of glutamate at 3.3 uM relative to control; type: ADME
Brain [16] = test: Effect on oxidative phosphorylation efficiency in C57BL/6 mouse brain mitochondria assessed as decrease in ADP-stimulated respiratory rate of glutamate at 3.3 uM; type: ADME
Brain [17] = test: Effect on oxidative phosphorylation efficiency in C57BL/6 mouse brain mitochondria assessed as change in state 3 respiratory rate of succinate at 3.3 uM; type: ADME
Brain [18] = test: Effect on oxidative phosphorylation efficiency in C57BL/6 mouse brain mitochondria assessed as change in state 4 respiratory rate of succinate at 3.3 uM; type: ADME
Lipid bilayer [19] = test: Binding affinity to DPPC membrane assessed as phase transition completion temperature at 5:1 […] molar ratio by differential scanning calorimetry (reference value: 43.1 degC); summary of the method: as §3
Lipid bilayer [20] = test: Binding affinity to DPPC membrane assessed as increase in membrane thickness at […] at 50 degC by SAXD analysis; summary of the method: as §2

| Compound | Activity (N2a) | Ratio (Brain [1]) | EC50 [2] [nM] | Ratio (Brain [3]) | Ratio (Brain [4]) | Activity (Lipid bilayer [5]) | Ratio (Brain [6]) | Activity (Lipid bilayer [7]) | deltaH (Lipid bilayer [8]) [kcal/mol] | Activity (Lipid bilayer [9]) | also measured |
| --- | --- | --- | --- | --- | --- | --- | --- | --- | --- | --- | --- |
| CCCCNC(=O)COCC(=O)NCCn1cc(C/C(C(=O)/C=C/c2ccc(O)c(OC)c2)=C(O)\C=C\c2ccc(O)c(OC)c2)nn1 | inactive | 1.2 |  |  |  |  |  |  |  |  | Activity (MC65): inactive |
| COc1cc(/C=C/C(=O)/C(Cc2cn(CCCCCCNC(=O)COCC(=O)NCCCCO[C@H]3CC[C@@]4(C)C(=CC[C@H]5[C@@H]6C[C@@H]7O[C@]8(CC[C@@H](C)CO8)[C@@H](C)[C@@H]7[C@@]6(C)CC[C@@H]54)C3)nn2)=C(O)/C=C/c2ccc(O)c(OC)c2)ccc1O | Active |  | 30.3 |  |  |  |  |  |  |  | Activity (Cortical neurone): Active |
| COc1cc(/C=C/C(=O)/C(Cc2cn(CCCCCCNC(=O)COCC(=O)NCCCCO[C@H]3CC[C@@]4(C)C(=CC[C@H]5[C@@H]6CC[C@H]([C@H](C)CCCC(C)C)[C@@]6(C)CC[C@@H]54)C3)nn2)=C(O)/C=C/c2ccc(O)c(OC)c2)ccc1O |  |  | 1850 |  |  |  |  |  |  |  |  |
| COc1cc(/C=C/C(=O)/C(Cc2cn(CCCCCCNC(=O)COCC(=O)NCCCCN[C@H]3CC[C@@]4(C)C(=CC[C@H]5[C@@H]6CC[C@H]([C@H](C)CCCC(C)C)[C@@]6(C)CC[C@@H]54)C3)nn2)=C(O)/C=C/c2ccc(O)c(OC)c2)ccc1O |  |  | 212 |  |  |  |  |  |  |  |  |
| COc1cc(/C=C/C(=O)/C(Cc2cn(CCNC(=O)COCC(=O)NCCCCO[C@H]3CC[C@@]4(C)C(=CC[C@H]5[C@@H]6CC[C@H]([C@H](C)CCCC(C)C)[C@@]6(C)CC[C@@H]54)C3)nn2)=C(O)/C=C/c2ccc(O)c(OC)c2)ccc1O |  | 2.4 | 296 | 4.4 | 2.4 | Active | 1.2 | Active | 3 to 5 | Active | Activity (Lipid bilayer [10]): Active |
| COc1cc(/C=C/C(=O)/C(Cc2cn(CCNC(=O)COCC(=O)NCCCCO[C@H]3CC[C@@]4(C)C(=CC[C@H]5[C@@H]6C[C@@H]7O[C@]8(CC[C@@H](C)CO8)[C@@H](C)[C@@H]7[C@@]6(C)CC[C@@H]54)C3)nn2)=C(O)/C=C/c2ccc(O)c(OC)c2)ccc1O | Active | 2.1 | 8.3 | 3.9 | 2.3 | Active | 1.1 | Active | 3 to 5 | Active | Activity (Cortical neurone): Active; Activity [11]: Not Active; Activity [12]: Not Active; Activity [13]: Not Active; Activity [14]: Not Active; Activity (Brain [15]): 11.5%; Activity (Brain [16]): Toxic; Activity (Brain [17]): Non-Toxic; Activity (Brain [18]): Non-Toxic; T (Lipid bilayer [19]): 42.4 °C; Activity (Lipid bilayer [10]): Active |
| COc1cc(/C=C/C(=O)/C(Cc2cn(CCNC(=O)COCC(=O)NCCCCN[C@H]3CC[C@@]4(C)C(=CC[C@H]5[C@@H]6CC[C@H]([C@H](C)CCCC(C)C)[C@@]6(C)CC[C@@H]54)C3)nn2)=C(O)/C=C/c2ccc(O)c(OC)c2)ccc1O |  | 2.6 | 56.5 | 3.9 | 2.4 | Active | 1.1 | Active | 3 to 5 | Active | T (Lipid bilayer [19]): 42.4 °C; Activity (Lipid bilayer [20]): Active |
